The source of these data is ChEMBL document CHEMBL4229342, “Synthesis of novel proxyphylline derivatives with dual Anti-Candida albicans and anticancer activity” (Eur J Med Chem, 2018).

In experiment [1] the test system is Candida albicans. Briefly: Antifungal activity against Candida albicans ATCC 90028 infected in Galleria mellonella larvae infected with 20 uM compound pre-treated cell suspensions assessed as reduction in larval hemocytes incubated in dark for 144 hrs at 30 degC and measured every 24 hrs by hematoxylin and eosin staining-based light microscopic analysis. The class given is functional, organism-based.

Experiment [2] concerns Candida albicans. Briefly: Induction of endochitinase release in Candida albicans ATCC 90028 assessed as p-nitrophenyl release from triacetylochitotriose substrate A at 20 uM by chitinolytic activity assay. The class given is functional, organism-based.
In experiment [3] the test system is Candida albicans. Nature of the experiment: Induction of apoptosis in Candida albicans ATCC 90028 protoplast assessed as necrotic cells at 20 uM after 48 hrs Annexin V-FITC/propidium iodide staining based flow cytometric analysis (reference value: 0.33 +/- 0.20%). The class given is functional.
The subject of experiment [4] is Candida albicans. Nature of the experiment: Induction of apoptosis in Candida albicans ATCC 90028 protoplast assessed as viable cells at 20 uM after 48 hrs Annexin V-FITC/propidium iodide staining based flow cytometric analysis (reference value: 96.38 +/- 2.05%). The experiment is classed as functional.
Experiment [5] has as its system Candida albicans. Briefly: Inhibition of biofilm formation of Candida albicans ATCC 90028 up to 20 uM […] by XTT assay. The class given is functional, organism-based.
For experiment [6], the system named is Candida albicans. Briefly: Disruption of cell wall in Candida albicans SC5314 assessed as decrease in chitin level by measuring chitin mean staining index at 20 uM after 18 hrs by calcofluor white staining-based flow cytometric analysis (reference value: 496 +/- 51). The class given is functional.
The test system of experiment [7] is Candida albicans. Nature of the experiment: Fungicidal activity against Candida albicans ATCC 90028 assessed as log reduction in cell viability at 10 uM in RPMI medium in presence of sorbitol. The class given is functional.
Experiment [8] relates to Candida albicans. Nature of the experiment: Antifungal activity against Candida albicans ATCC 90028 infected in Galleria mellonella larvae infected with 20 uM compound pre-treated cell suspensions assessed as reduction in fat body formation in dark for 144 hrs at 30 degC and measured every 24 hrs by hematoxylin and eosin staining-based light microscopic analysis. The class given is functional, organism-based.

For experiment [9], the system named is Candida albicans. Nature of the experiment: Induction of apoptosis in Candida albicans ATCC 90028 protoplast assessed as necrotic cells at 248 uM after 48 hrs Annexin V-FITC/propidium iodide staining based flow cytometric analysis (reference value: 0.33 +/- 0.20%). The class given is functional.
Experiment [10] relates to Candida albicans. Briefly: Antibiofilm activity in Candida albicans ATCC 90028 assessed as cell membrane lysis at 248 uM after 18 hrs by acridine orange/ethidium bromide staining-based confocal laser scanning fluorescence microscopic analysis. The experiment is classed as functional, organism-based. An outline of the steps: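 Unfixed biofilm cells were dual-stained in situ with acridine orange and ethidium bromide, each at 100 µg/mL. Confocal fluorescence and DIC imaging scored green AO nuclei, crescent-shaped chromatin, reddish-orange late apoptotic/necrotic cells and EB uptake, against untreated control biofilm. […]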

Experiment [11] has as its system Candida albicans. Nature of the experiment: Disruption of cell wall in Candida albicans SC5314 assessed as decrease in chitin level by measuring chitin mean staining index at 248 uM after 18 hrs by calcofluor white staining-based flow cytometric analysis (reference value: 496 +/- 51). The experiment is classed as functional.
Experiment [12] deals with Candida albicans. Briefly: Antifungal activity against Candida albicans ATCC 90028 infected in Galleria mellonella larvae infected with 31 uM compound pre-treated cell suspensions assessed as cocoon formation incubated in dark for 144 hrs at 30 degC and measured every 24 hrs (reference value: 65%). The class given is functional.
Experiment [13] relates to Candida albicans. Nature of the experiment: Antifungal activity against Candida albicans ATCC 90028 infected in Galleria mellonella larvae infected with 31 uM compound pre-treated cell suspensions assessed as reduction in fat body formation in dark for 144 hrs at 30 degC and measured every 24 hrs by hematoxylin and eosin staining-based light microscopic analysis. The class given is functional, organism-based.

Calls of active or inactive are those of the source. The calls are words filed in the database; no cut-off is given here.

`CC(Cn1cnc2c1c(=O)n(C)c(=O)n2C)OCc1cn(CCCn2nc3c(Br)c(Br)c(Br)c(Br)c3n2)nn1` (stereo not drawn): the result with Candida albicans [1] and in the experiment with Candida albicans [8] was Active. Moreover, in the experiment on Candida albicans [2], the result was inactive. Also, the Activity is given as 93.94% in the experiment on Candida albicans [3] and 2.87% in the experiment on Candida albicans [4]. Also, the inhibition entry in the experiment on Candida albicans [5] is “inactive”. Besides, in the experiment on Candida albicans [6], the Activity_index is on record as 370. In the experiment with Candida albicans [7], the “log(activity)” value was 6.74.
As to `CC(CN1c2ccccc2Sc2ccccc21)OC(=O)OC(C)Cn1cnc2c1c(=O)n(C)c(=O)n2C` (stereo not drawn), the values for the Activity in the experiment with Candida albicans [9] and in the experiment on Candida albicans [12] were 95.9% and 98%, respectively. In addition, the outcome in the experiment on Candida albicans [10] and in the experiment on Candida albicans [13] was Active. Also, the Activity_index in the experiment on Candida albicans [11] is 550.
